Measured values collected from several papers.
Protocols differ between the studies behind these lines.
Target: MAP kinase-activated protein kinase 2 (MAPKAPK2, Homo sapiens, UniProt P49137)

read-out | method | tested at | remaining binding | SMILES
binding | – | 1 µM | 100% | N[C@@H]1CCN(c2nccc(-c3cnn4ncccc34)n2)C1
cell-free assay | competition with immobilised ligand | 1 µM | 100% | CCCOc1ccc([C@H]2[C@H](C(=O)O)[C@@H](c3ccc4c(c3)OCO4)CN2CC(=O)Nc2c(CC)cccc2CC)cc1
binding | competition with immobilised ligand | 0.1 µM | 49% | C[C@@H](c1ccc(-n2cnc3c(N)ncnc32)cc1)N1CCc2nn(C)c(Cc3ccccc3)c2C1=O
cell-free assay | competition with immobilised ligand | 1 µM | 51% | O=C(O)c1cc(-c2ccc(C3CCNCC3)cc2)c2ccc(-c3ccc(C(F)(F)F)cc3)cc2c1
binding | competition with immobilised ligand | 0.5 µM | 89% | C[C@@H]1CN(c2ccc3ncc(-c4ccc5[nH]nc(C6CC6)c5c4)n3n2)C[C@H](C)O1
binding | competition with immobilised ligand | 1 µM | 66% | O=C(NCC1CCOCC1)c1n[nH]cc1NC(=O)c1c(F)cccc1F
binding | – | 1 µM | 93% | F[C@@H]1CCN(c2nccc(-c3cnn4ncccc34)n2)C1
cell-free assay | competition with immobilised ligand | 1 µM | 83% | CNCc1ccccc1-c1csc([C@@H](C)Nc2nc(C)nc3cc(OC)c(OC)cc23)c1
binding | – | 1 µM | 83% | CN(c1nccc(-c2cnn3ncccc23)n1)C1CC1
binding | competition with immobilised ligand | 1 µM | 100% | CCN1CCN(Cc2ccc(C(=O)Nc3ccc(C)c(Oc4ccc5c(c4)CC(=O)N5)c3)cc2C(F)(F)F)CC1
binding | – | 1 µM | 100% | Cc1cnn2ncc(-c3ccnc(N(C)C)n3)c2c1
binding | competition with immobilised ligand | 1 µM | 88% | Cc1c(C(=O)O)cc(-c2ccc(C3CCNCC3)cc2)c2ccc(-c3ccc(C(F)(F)F)cc3)cc12
binding | competition with immobilised ligand | 1 µM | 100% | Cc1cnc(Nc2ccc(C(=O)N3CCC(N4CCCC4)CC3)cc2)nc1-c1cc2ccccc2s1
cell-free assay | competition with immobilised ligand | 1 µM | 81% | O=C(NS(=O)(=O)c1ccc(NCC2CCOCC2)c([N+](=O)[O-])c1)c1ccc(N2CCN(Cc3ccc(C(F)(F)F)cc3-c3ccc(Cl)cc3)CC2)cc1Oc1cnc2[nH]ccc2c1
binding | competition with immobilised ligand | 1 µM | 100% | C=CC(=O)N1CCC(C(=O)NCC(=O)N2CCN(c3nc(-c4cnc(N)nc4C(F)F)nc(N4CCOCC4)n3)CC2)CC1
binding | competition with immobilised ligand | 10 µM | 82% | N#Cc1ccccc1CSc1nnc2c(n1)[nH]c1ccccc12
binding | – | 1 µM | 84% | CN(C)c1nccc(-c2cnc3ncccn23)n1
binding | competition with immobilised ligand | 1 µM | 100% | O=C(c1ccc(Nc2ncc(Cl)c(-c3ccc(Cl)s3)n2)cc1)N1CCC(N2CCCC2)CC1
cell-free assay | competition with immobilised ligand | 1 µM | 100% | CNC(=O)Nc1ccc2c(c1)[C@@]1(CC2)OC(=O)N(CC(=O)N(Cc2ccc(F)cc2)[C@@H](C)C(F)(F)F)C1=O
binding | competition with immobilised ligand | 1 µM | 100% | O=C(c1ccc(Nc2ncc(Cl)c(-c3cc4ccccc4s3)n2)cc1)N1CCC(N2CCCC2)CC1
cell-free assay | competition with immobilised ligand | 1 µM | 73% | Cn1nc(C(F)(F)F)cc1-c1cnc(N2CCc3cc(S(=O)(=O)Nc4c(F)cc(Cl)cc4F)cc(N4CCCC4=O)c32)nc1
binding | – | 1 µM | 100% | C[C@H]1CCN(c2nccc(-c3cnn4ncccc34)n2)C1
cell-free assay | competition with immobilised ligand | 5 µM | 100% | FC(F)(F)Oc1cccc(-c2cnc3ccc(-c4ccncc4)nn23)c1
binding | competition with immobilised ligand | 1 µM | 100% | COc1cnc(Nc2cccc(S(N)(=O)=O)c2)nc1N1CCN(c2ccccc2)C(=O)C1
